Measured values taken from PubChem BioAssay.
Results filed as inconclusive are left out.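 Rule for the calls, unless noted: active = RAM network inhibition above 8.4% in each of two replicates, 3 SD over the compound average; inconclusive = above 8.4% inhibition in only one replicate; inactive = 8.4% inhibition or less in each replicate.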

Key:
[1] = OD615 S. cerevisiae growth inhibition, permissive medium, pilot counter-assay, permissive growth control for S. cerevisiae lifespan shortening project (AID 705;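 active = growth inhibition above 25% in both replicates, a cutoff set 3 SD above the mean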); conditions: OD615, 24 h, at 10 µM, stronger effect = higher value
In short: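 System: Engineered DeaD yeast | Buffer or medium: SC raffinose/galactose permissive medium | Incubation: Cells pre-grown 4 h, then 24 h compound exposure, 30 °C humidified | Measured by: Absorbance (optical density) at 615 nm | Read-out: Reduction in yeast growth (OD615)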

[2] = Restrictive medium S. cerevisiae growth inhibition, OD615, pilot screen of yeast lifespan reduction project, restrictive growth control (AID 706;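 active = growth inhibition above a set limit, 3 SD over mean compound inhibition, in both replicates, cut at about 43% in these data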;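 note: modified DeaD lifespan yeast strain shifted to restrictive glucose medium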); conditions: OD615, 48 h, at 10 µM, stronger effect = higher value
In short: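 Material: modified S. cerevisiae; Medium: glucose-based CSMM-D restrictive medium; Compound dosing: one concentration, 10 µM final, 0.25% DMSO; Incubation: 48 h compound exposure at 30 °C; Measured by: OD615.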

[3] = viability gain of MRP-1-high H69AR cells under doxorubicin, pilot screen, MRP-1 activator project, CellTiter-Glo, duplicate (AID 807;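 active = viability increase at or above a cutoff of the median across tested compounds plus 3 SD, cut at about 8.5% in these data, passing the limit was not always enough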;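 note: compound pretreatment 18-22 h then 72 h combined with doxorubicin; 0% = doxorubicin alone and 100% = vehicle without doxorubicin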); conditions: H69AR viability with doxorubicin, CellTiter-Glo luminescence; at 10 µM; stronger effect = higher value
[4] = growth suppression of beta-catenin knockout HCT116, pilot screen, human colon tumor cells (AID 823;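 active = cell viability at or below a set limit in both duplicate runs, the limit being the all-compound median minus 4 SD, cut at about 23% in these data, passing the limit was not always enough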;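 note: 0% = wells killed by 20 µM Hyamine and 100% = untreated DMSO cell wells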); conditions: CellTiter-Glo, 60 h, at 10 µM, stronger effect = lower value
[5] = growth suppression of PTEN-deleted HCT116, pilot screen, cell-based, HCT116 clonal line, CellTiter-Glo (AID 824;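 active = viability at or below 27.92% in each of two runs, the all-compound median minus 4 SD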;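 note: 0% = 20 µM Hyamine control and 100% = vehicle cell control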); conditions: 60 h, at 10 µM, stronger effect = lower value
[6] = inhibitors of the yeast RAM network, pilot screen, dse1pr::URA3 reporter, 5-FOA selection (AID 869;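 active = inhibition over a set limit, the all-compound mean plus 3 SD, in both replicate runs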;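 note: 0% = DMSO wells with no growth and 100% = 10 µM 1-NA-PP1 with full growth; RAM network block rescues cells from 5-FOA so hits raise OD615 growth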); conditions: S. cerevisiae dse1pr::URA3 5-FOA growth, OD615, 2 d; at 10 µM; stronger effect = higher value; strain carries analog-sensitive mutant Cbk1 kinase
[7] = RAM signaling pathway blockade in yeast – S. cerevisiae, Pdr1DBD-CYC8 efflux-inhibited sensitized strain, primary screen (AID 1298);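 note: 0% = DMSO untreated cells without growth and 100% = 10 µM 1-NA-PP1 full growth; higher means more yeast growth rescued from 5-FOA killing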; conditions: S. cerevisiae cbk1-as DSE1-URA3 strain, 5-FOA growth OD615, 2 d; at 50 µM; stronger effect = higher value

CCOCCCNC(=O)CCCn1nc(C)n2c(cc3sccc32)c1=O
inactive: growth inhibition [1] -4.89% | growth inhibition [2] 5.71% | viability increase [3] 0.66% | viability [4] 108% | viability [5] 98% | inhibition [6] 0.895% | RAM network inhibition [7] 4.4%

COc1ccc(CNC(=O)c2cnn3c(C(F)F)cc(C)nc23)cc1OC
inactive: growth inhibition [1] -6.09% | growth inhibition [2] 9.23% | viability increase [3] 0.02% | viability [4] 92.3% | viability [5] 86.2% | inhibition [6] 1.99% | RAM network inhibition [7] 2.31%

C=CCn1c(SCC(=O)N2CCOCC2)nc(O)c(Cc2ccccc2)c1=O
inactive: growth inhibition [1] -12.9% | growth inhibition [2] -8.77% | viability increase [3] 1.77% | viability [4] 99.4% | viability [5] 98.5% | inhibition [6] 1.49% | RAM network inhibition [7] 1.73%

COCCCNC(=O)Cn1cc2c(n1)CCCCC2
inactive: growth inhibition [1] 3.39% | growth inhibition [2] -2.59% | viability increase [3] 0.05% | viability [4] 104% | viability [5] 106% | inhibition [6] -0.6% | RAM network inhibition [7] 4.53%

Cc1cc(C)nc(SCC(=O)c2ccc(O)cc2O)n1
inactive: growth inhibition [1] -0.2% | growth inhibition [2] 9.03% | viability increase [3] -3.73% | viability [4] 99.7% | viability [5] 99.4% | inhibition [6] 1.04% | RAM network inhibition [7] -1.2%

O=C(O)c1ccccc1C(=O)NCc1ccccc1
inactive: growth inhibition [1] -7.18% | growth inhibition [2] -15.6% | viability increase [3] 1.13% | viability [4] 99.3% | viability [5] 100% | inhibition [6] 0.27% | RAM network inhibition [7] 1.13%

Cc1nc2sc(C(c3cccs3)N3CCN(Cc4ccccc4)CC3)c(O)n2n1 (configuration not stated)
inactive: growth inhibition [1] -7.44% | growth inhibition [2] -19.6% | viability increase [3] -1.47% | viability [4] 101% | viability [5] 89.8% | inhibition [6] -0.06% | RAM network inhibition [7] 4.97%

CC(C)(C)c1ccc(S(=O)(=O)N2CCCCC2C(=O)NCc2ccccn2)cc1 (configuration not stated)
inactive: growth inhibition [1] -24.9% | growth inhibition [2] -29% | viability increase [3] -2.34% | viability [4] 93% | viability [5] 84.6% | inhibition [6] 0.13% | RAM network inhibition [7] 5.71%

CC(C)Nc1ncnc2c1cnn2-c1ccc(Cl)cc1
inactive: growth inhibition [1] 5.42% | growth inhibition [2] -5.25% | viability increase [3] -3.14% | viability [4] 83.3% | viability [5] 72.6% | inhibition [6] 1.14% | RAM network inhibition [7] -0.94%

CCOC(=O)N1CCN(c2c(NCc3ccccn3)c(=O)c2=O)CC1
inactive: growth inhibition [1] 8.16% | growth inhibition [2] 18.2% | viability increase [3] -1.44% | viability [4] 103% | viability [5] 96% | inhibition [6] 1.28% | RAM network inhibition [7] 1.45%

CN1/C(=C/C=N/n2cnnc2)C(C)(C)c2ccccc21
inactive: growth inhibition [1] -6.3% | growth inhibition [2] -17.9% | viability increase [3] -0.78% | viability [4] 98% | viability [5] 93.2% | inhibition [6] 0.465% | RAM network inhibition [7] 3.01%

CCC(C)NC(=O)C1CCC(=O)N(c2ccc3c(c2)OCO3)C1c1ccc(OC)cc1 (configuration not stated)
inactive: growth inhibition [1] 0.49% | growth inhibition [2] -0.06% | viability increase [3] -1.78% | viability [4] 103% | viability [5] 100% | inhibition [6] 1.02% | RAM network inhibition [7] 4.2%

CCCc1nnc(SCC(=O)O)n1/N=C/c1ccc2c(c1)OCO2
inactive: growth inhibition [1] 8.88% | growth inhibition [2] 34.1% | viability increase [3] -2.31% | viability [4] 102% | viability [5] 101% | inhibition [6] 0.54% | RAM network inhibition [7] 0.41%

Cc1ccc(CCN2CC(C(=O)NCCCN3CCN(C)CC3)CC2=O)cc1 (configuration not stated)
inactive: growth inhibition [1] 1.07% | growth inhibition [2] -3.19% | viability increase [3] -2.38% | viability [4] 75.9% | viability [5] 92.8% | inhibition [6] -0.675% | RAM network inhibition [7] 1.23%

O=C(CCCOc1ccccc1)Nc1cccc(C(=O)O)c1
inactive: growth inhibition [1] -0.54% | growth inhibition [2] 3.65% | viability increase [3] 0.34% | viability [4] 96% | viability [5] 98.6% | inhibition [6] 2.61% | RAM network inhibition [7] 2.71%

CCOC(=O)c1c(C)n(C)c2ccc(OCC(N)=O)cc12
inactive: growth inhibition [1] -3.96% | growth inhibition [2] -11% | viability increase [3] -4.45% | viability [4] 100% | viability [5] 99.3% | inhibition [6] 1.96% | RAM network inhibition [7] 6.79%

COCN(C#N)c1nc(OC)nc(OC)n1
inactive: growth inhibition [1] 0.79% | growth inhibition [2] 7.01% | viability increase [3] 2.98% | viability [4] 103% | viability [5] 104% | inhibition [6] -0.1% | RAM network inhibition [7] 2.34%

CC(c1ccccc1F)n1cc(C(=O)NCc2ccncc2)nn1 (configuration not stated)
inactive: growth inhibition [1] -19.2% | growth inhibition [2] -8.25% | viability increase [3] -0.75% | viability [4] 96.3% | viability [5] 94.9% | inhibition [6] 1.86% | RAM network inhibition [7] 4.53%

O=C(C1CC1)N1CCCN(C(=O)C2CC2)CC1
inactive: growth inhibition [1] 2.42% | growth inhibition [2] -1.38% | viability increase [3] -1.86% | viability [4] 98.8% | viability [5] 97.1% | inhibition [6] 2.03% | RAM network inhibition [7] 4.69%

C=CCn1c(-c2ccco2)n[nH]c1=S
inactive: growth inhibition [1] 2.98% | growth inhibition [2] -4.35% | viability increase [3] -1.3% | viability [4] 110% | viability [5] 97.6% | inhibition [6] 1.58% | RAM network inhibition [7] 2.89%

CCOC(=O)Nc1ccc2c(c1)N(C(=O)N(CC)CC)c1ccccc1CC2
inactive: growth inhibition [1] -8.36% | growth inhibition [2] -26.2% | viability increase [3] -3.07% | viability [4] 71.6% | viability [5] 71.3% | inhibition [6] 2.9% | RAM network inhibition [7] 2.11%

CSc1nnc2c(n1)OC(c1ccc(C(=O)O)cc1)N(C(C)=O)c1ccccc1-2 (configuration not stated)
inactive: growth inhibition [1] -1% | growth inhibition [2] 13.2% | viability increase [3] 0.23% | viability [4] 102% | viability [5] 96.6% | inhibition [6] 1.57% | RAM network inhibition [7] 3.34%

COc1ccc(C2N3CC4(C)CN2CC(C)(C3)C4O)cc1 (configuration not stated)
inactive: growth inhibition [1] -17.7% | growth inhibition [2] -6.65% | viability increase [3] 0.42% | viability [4] 106% | viability [5] 97.2% | inhibition [6] 1.22% | RAM network inhibition [7] -0.16%

CC(Oc1ccc(Cl)cc1Cl)c1nc(-c2ccccn2)no1 (configuration not stated)
inactive: growth inhibition [1] -3.06% | growth inhibition [2] 5.3% | viability increase [3] 1.23% | viability [4] 99.1% | viability [5] 87.7% | inhibition [6] 0.375% | RAM network inhibition [7] 2.34%

Cc1ccc2nc(N3CCOCC3)c3nncn3c2c1
inactive: growth inhibition [1] -6.37% | growth inhibition [2] 3.97% | viability increase [3] -2.43% | viability [4] 106% | viability [5] 96.1% | inhibition [6] 0.915% | RAM network inhibition [7] 1.57%

CC1CC=C2C(C#N)=C(N)C(C#N)(C#N)C(c3cccs3)C2C1 (configuration not stated)
inactive: growth inhibition [1] -11% | growth inhibition [2] -6.39% | viability increase [3] -4.25% | viability [4] 85.5% | viability [5] 85.7% | inhibition [6] 2.66% | RAM network inhibition [7] 3.84%

O=C(NCCn1ccc2ccccc21)c1ccc2c(c1)OCO2
inactive: growth inhibition [1] -2.72% | growth inhibition [2] -4.68% | viability increase [3] 0.1% | viability [4] 101% | viability [5] 94.4% | inhibition [6] 0.58% | RAM network inhibition [7] 6.97%

COCCN1C=C(C(=O)OC)C(c2ccc(OC)c(OC)c2)C(C(=O)OC)=C1
inactive: growth inhibition [1] -4.43% | growth inhibition [2] -9.06% | viability increase [3] -0.95% | viability [4] 98% | viability [5] 100% | inhibition [6] 1.43% | RAM network inhibition [7] -0.97%

COc1ccc(N(CC(=O)N2CCCCC2)S(=O)(=O)c2c(C)nn(C)c2C)cc1
inactive: growth inhibition [1] -5.81% | growth inhibition [2] 5.36% | viability increase [3] -2.35% | viability [4] 105% | viability [5] 96.7% | inhibition [6] 1.69% | RAM network inhibition [7] 2.99%

COC(=O)C1=CN(C(C)C)C=C(C(=O)OC)C1c1cccc(OC)c1
inactive: growth inhibition [1] -3.31% | growth inhibition [2] -9.06% | viability increase [3] -4.15% | viability [4] 73.8% | viability [5] 63.2% | inhibition [6] 0.405% | RAM network inhibition [7] 5.46%

CCC(C)NC(=O)CS(=O)Cc1nc(-c2ccccc2C)oc1C (configuration not stated)
inactive: growth inhibition [1] 1.69% | growth inhibition [2] 12.7% | viability increase [3] -2.38% | viability [4] 96.1% | viability [5] 95.2% | inhibition [6] 1.9% | RAM network inhibition [7] 9.39%

CCOC(=O)c1ccccc1Nc1cc(C)nc2nc(C)nn12
inactive: growth inhibition [1] -4.38% | growth inhibition [2] 9.16% | viability increase [3] -5.14% | viability [4] 97.6% | viability [5] 93% | inhibition [6] 1.52% | RAM network inhibition [7] 1.2%

CCN(c1ccccc1)S(=O)(=O)c1ccc(N)cc1
inactive: growth inhibition [1] -4.66% | growth inhibition [2] -1.86% | viability increase [3] -1.02% | viability [4] 94.5% | viability [5] 98.1% | inhibition [6] 2.56% | RAM network inhibition [7] 2.68%

CC(=O)c1c(NCc2ccccc2)nc(=O)n(-c2ccccc2)c1C
inactive: growth inhibition [1] -4.12% | growth inhibition [2] 4.42% | viability increase [3] -1.28% | viability [4] 94.7% | viability [5] 97% | inhibition [6] 1.98% | RAM network inhibition [7] 4.07%

Cc1ccc2sc(NC(=O)CN3C(=O)CCC3=O)nc2c1C
inactive: growth inhibition [1] -10.4% | growth inhibition [2] -12.7% | viability increase [3] 2.23% | viability [4] 114% | viability [5] 109% | inhibition [6] 0.805% | RAM network inhibition [7] 2.15%

Cc1cnc(NC(=O)c2ccc(-c3nc4ccccc4s3)o2)s1
inactive: growth inhibition [1] -7.12% | growth inhibition [2] 10.2% | viability increase [3] -3.16% | viability [4] 98.1% | viability [5] 96.3% | inhibition [6] 0.165% | RAM network inhibition [7] 0.78%
